Data published in ChEMBL document CHEMBL1165950, “Design and synthesis of new potent anticancer pyrazoles with high FLT3 kinase inhibitory selectivity” (Bioorg Med Chem, 2010).

Key:
Format in all cases: functional
SK-MEL-2 = assay: Cytotoxicity against human SK-MEL-2 cells assessed as cell growth at 100 nM after 48 hrs by sulforhodamine B assay; conditions: SK-MEL-2, 48 h, read-out: Activity
CCRF-CEM = assay: Cytotoxicity against human CCRF-CEM cells assessed as cell growth at 1 uM after 48 hrs by sulforhodamine B assay; conditions: read-out: Activity
How it was run: (§1)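 NCI-60 five-dose screen. Cells were grown in RPMI 1640 with 5% FBS and 2 mM L-glutamine, plated at 5000–40,000 cells/well and preincubated for 24 h. Time-zero plates were TCA-fixed. DMSO-solubilized drug was added at five concentrations (10-fold or ½-log serial dilutions) for 48 h at 37 °C, 5% CO2. Cells were TCA-fixed, stained with 0.4% SRB and read at 515 nm. Percent growth used time-zero, control and test absorbances.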

MOLT-4 = assay: Cytotoxicity against human MOLT4 cells assessed as cell growth at 1 uM after 48 hrs by sulforhodamine B assay; conditions: MOLT-4, 48 h, read-out: Activity
SR [1] = assay: Cytotoxicity against human SR cells assessed as cell growth at 1 uM after 48 hrs by sulforhodamine B assay; conditions: read-out: Activity
EKVX = assay: Cytotoxicity against human EKVX cells assessed as cell growth at 1 uM after 48 hrs by sulforhodamine B assay; conditions: read-out: Activity
SF-539 [2] = assay: Cytotoxicity against human SF539 cells assessed as cell growth at 10 uM; conditions: read-out: Activity
How it was run: (§2)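 NCI-60 screen: cells grown in RPMI 1640 with 5% FBS and 2 mM L-glutamine, plated at 5000–40,000 cells/well according to doubling time, and preincubated 24 h at 37 °C, 5% CO2. The single 10 µM dose (DMSO stock) was added, then incubated 48 h. Cells were TCA-fixed and stained with 0.4% SRB, read at 515 nm, and growth % calculated against time-zero and control plates.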

SNB-19 [3] = assay: Cytotoxicity against human SNB19 cells assessed as cell growth at 10 uM; conditions: read-out: Activity; how it was run: as §2
BT-549 = assay: Cytotoxicity against human BT549 cells assessed as cell growth at 10 uM; conditions: read-out: Activity
How it was run: (§3)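 Single-dose NCI-60 screen at 10 µM. Cells were grown in RPMI 1640 with 5% FBS and 2 mM L-glutamine, then treated for 48 h at 37 °C. Protein was measured by SRB staining with absorbance at 515 nm. Percentage growth was recorded, and inhibition percentage was calculated as 100 minus growth percentage.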

NCI-H460 = assay: Cytotoxicity against human NCI-H460 cells assessed as cell growth at 1 uM after 48 hrs by sulforhodamine B assay; conditions: NCI-H460, 48 h, read-out: Activity
NCI-H522 = assay: Cytotoxicity against human NCI-H522 cells assessed as cell growth at 1 uM after 48 hrs by sulforhodamine B assay; conditions: NCI-H522, 48 h, read-out: Activity
A498 = assay: Cytotoxicity against human A498 cells assessed as cell growth at 0.01 uM after 48 hrs by sulforhodamine B assay; conditions: A498, 48 h, read-out: Activity; how it was run: as §1
UO-31 = assay: Cytotoxicity against human UO31 cells assessed as cell growth at 0.01 uM after 48 hrs by sulforhodamine B assay; conditions: UO-31, 48 h, read-out: Activity
SNB-19 [4] = assay: Cytotoxicity against human SNB19 cells assessed as cell growth at 0.001 uM after 48 hrs by sulforhodamine B assay; conditions: SNB-19, 48 h, read-out: Activity
Malme-3M = assay: Cytotoxicity against human MALME-3M cells assessed as cell growth at 0.001 uM after 48 hrs by sulforhodamine B assay; conditions: read-out: Activity
SR [5] = assay: Growth inhibition of human SR cells after 48 hrs by sulforhodamine B assay
How it was run: (§4)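 NCI 60-cell screen, five-dose mode. Cells grown in RPMI 1640 with 5% FBS and 2 mM L-glutamine and plated at 5000-40,000 cells/well according to doubling time. After 24 h preincubation, a Tz plate was TCA-fixed. Five concentrations (10-fold or 1/2 log dilutions) were applied for 48 h at 37 °C. SRB staining read at 515 nm. IC50 taken from [(Ti-Tz)/(C-Tz)]×100 = 50.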

A549 = assay: Growth inhibition of human A549 cells after 48 hrs by sulforhodamine B assay; conditions: A549, 48 h
How it was run: (§5)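 NCI five-dose SRB assay in RPMI 1640 with 5% FBS and 2 mM L-glutamine. Cells were preincubated 24 h, then exposed 48 h at 37 °C to five concentrations (10-fold or half-log serial dilutions from DMSO stocks). TCA fixation, SRB staining, and absorbance at 515 nm followed. IC50 was taken where [(Ti−Tz)/(C−Tz)]×100 = 50, with Tz as time-zero cell density.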

NCI-H226 [6] = assay: Growth inhibition of human NCI-H226 cells after 48 hrs by sulforhodamine B assay; conditions: NCI-H226, 48 h; how it was run: as §4
NCI-H322M = assay: Growth inhibition of human NCI-H322M cells after 48 hrs by sulforhodamine B assay; how it was run: as §4
SR [7] = assay: Cytotoxicity against human SR cells assessed as cell growth at 100 nM after 48 hrs by sulforhodamine B assay; conditions: read-out: Activity
HOP-92 [8] = assay: Cytotoxicity against human HOP92 cells assessed as cell growth at 100 nM after 48 hrs by sulforhodamine B assay; conditions: HOP-92, 48 h, read-out: Activity
NCI-H226 [9] = assay: Cytotoxicity against human NCI-H226 cells assessed as cell growth at 100 nM after 48 hrs by sulforhodamine B assay; conditions: NCI-H226, 48 h, read-out: Activity
CAKI-1 [10] = assay: Growth inhibition of human Caki1 cells after 48 hrs by sulforhodamine B assay; conditions: CAKI-1, 48 h; how it was run: as §5
HOP-92 [11] = assay: Cytotoxicity against human HOP92 cells assessed as cell growth at 10 uM; conditions: read-out: Activity; how it was run: as §3
SF-268 = assay: Cytotoxicity against human SF268 cells assessed as cell growth at 10 uM; conditions: read-out: Activity; how it was run: as §2
COLO 205 = assay: Cytotoxicity against human COLO205 cells assessed as cell growth at 10 uM after 48 hrs by sulforhodamine B assay; conditions: COLO 205, 48 h, read-out: Activity
SF-295 = assay: Cytotoxicity against human SF295 cells assessed as cell growth at 10 uM after 48 hrs by sulforhodamine B assay; conditions: SF-295, 48 h, read-out: Activity
SF-539 [12] = assay: Cytotoxicity against human SF539 cells assessed as cell growth at 10 uM after 48 hrs by sulforhodamine B assay; conditions: SF-539, 48 h, read-out: Activity
UACC-257 = assay: Cytotoxicity against human UACC257 cells assessed as cell growth at 10 uM after 48 hrs by sulforhodamine B assay; conditions: UACC-257, 48 h, read-out: Activity
CAKI-1 [13] = assay: Cytotoxicity against human Caki1 cells assessed as cell growth at 10 uM after 48 hrs by sulforhodamine B assay; conditions: CAKI-1, 48 h, read-out: Activity
[14] = read-out: LC50 (the source's name)

In the case of `COc1cc(C)cc(-c2c(-c3ccnc(-c4ccc(C(C)=O)cc4)c3)cnn2CC#N)c1`, the growth at 0.1 µM (SK-MEL-2) is reported as 103%, the growth at 1 µM (CCRF-CEM) is reported as 12% and the growth at 1 µM (MOLT-4) is reported as 7%. For the same compound, the growth at 1 µM (SR [1]) was 18%, the growth at 1 µM (EKVX) was 37% and the growth at 10 µM (SF-539 [2]) was 59.9%. For the same compound, the growth at 10 µM (SNB-19 [3]) was 73.7%, the growth at 10 µM (BT-549) was 60% and the growth at 1 µM (NCI-H460) was -9%. It also gave a growth at 1 µM (NCI-H522) of -14%, a growth at 0.01 µM (A498) of 77% and a growth at 0.01 µM (UO-31) of 87%. The growth at 0.001 µM (SNB-19 [4]) was 102%, the growth at 0.001 µM (Malme-3M) was 105% and the GI50 (SR [5]) was 2.87 µM. The LC50 (concentration killing 50% of cells) (SR [5]) was greater than 100 µM, the TGI (SR [5]) was greater than 100 µM and the GI50 (A549) was 3.68 µM. The LC50 (A549) was greater than 100 µM, the TGI (A549) was greater than 100 µM and the GI50 (NCI-H226 [6]) was 5.47 µM. For the same compound, the TGI (NCI-H226 [6]) was greater than 100 µM, the CC50 (NCI-H226 [6]; [14]) was greater than 100 µM and the GI50 (NCI-H322M) was greater than 100 µM. It also gave a TGI (NCI-H322M) greater than 100 µM, a CC50 (NCI-H322M; [14]) greater than 100 µM and a growth at 0.1 µM (SR [7]) of 77%. The growth at 0.1 µM (HOP-92 [8]) was 61%, the growth at 0.1 µM (NCI-H226 [9]) was 96% and the GI50 (CAKI-1 [10]) was 4.24 µM. The TGI (CAKI-1 [10]) was greater than 100 µM, the CC50 (CAKI-1 [10]; [14]) was greater than 100 µM and the growth at 10 µM (HOP-92 [11]) was 23.5%. For the same compound, the growth at 10 µM (SF-268) was 90.5%, the growth at 10 µM (COLO 205) was -67% and the growth at 10 µM (SF-295) was 35%. For the same compound, the growth at 10 µM (SF-539 [12]) was -34%, the growth at 10 µM (UACC-257) was 36% and the growth at 10 µM (CAKI-1 [13]) was 25%.
